In ChEMBL document CHEMBL4689842, “EUbOPEN Chemogenomics Library wave 1” (2021):
Values joined by “and” are separate entries in the source; they are usually repeats but may differ in a detail not shown here. Equal values may be shown once.

What was measured:
Assay type in all cases: toxicity, cell-based
Fibroblast [1] = assay: Incucyte cell viability with human fibroblast; settings: 10 µM, compound concentration 10 uM; further: filed as whole numbers so only -1 and 0 and 1 occur
HEK-293T [2] = assay: Incucyte cell viability with HEK293T; settings: human, 10 µM, compound concentration 10 uM; further: filed as whole numbers so only -1 and 0 and 1 occur
U2OS [3] = assay: Incucyte cell viability with U2OS; settings: human, 10 µM, compound concentration 10 uM; further: filed as whole numbers so only -1 and 0 and 1 occur
U2OS [4] = assay: Multiplex assay against U2OS; settings: human, 10 µM, compound concentration 10 uM
Method in brief: (§1)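 Live cells carried four stains from seeding: Hoechst33342, BioTracker Green Microtubule Cytoskeleton Dye, MitoTracker Red and Annexin V Alexa Fluor 680. They were imaged on a CQ1 microscope at 37°C and 5% CO2 after compound addition. Using CellPathfinder machine-learning gating, cells were split into Hoechst high-intensity objects or normal cells, normal cells into healthy, pyknosed or fragmented nuclei, and pyknosed cells into mitotic or apoptotic; tubulin, mitochondrial-mass and membrane-permeability phenotypes are per cents of healthy-nucleus cells.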

HEK-293T [5] = assay: Multiplex assay against HEK293T; settings: human, 10 µM, compound concentration 10 uM; method in brief: as §1;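 on Population Tubulin-Different-Phenotype (%): share of the cells with healthy nuclei that show this phenotype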
Fibroblast [6] = assay: Multiplex assay against human fibroblast; settings: 10 µM, compound concentration 10 uM; method in brief: as §1
[7] = 0 h, replicate number 1, timepoint 0 hours
[8] = 6 h, replicate number 1, timepoint 6 hours
[9] = 12 h, replicate number 1, timepoint 12 hours
[10] = 18 h, replicate number 1, timepoint 18 hours
[11] = 24 h, replicate number 1, timepoint 24 hours

Which results are given for COc1ccccc1-c1cc(Nc2cccc(CS(N)(=O)=O)c2)ncn1?
Growth Rate (Fibroblast [1]; [7]): 0; Growth Rate (Fibroblast [1]; [8]): 0; Growth Rate (Fibroblast [1]; 6 h, replicate number 2, timepoint 6 hours): 1; Growth Rate (Fibroblast [1]; [9]): 0; Growth Rate (Fibroblast [1]; [10]): 0; Growth Rate (Fibroblast [1]; [11]): 0; Growth Rate (HEK-293T [2]; [7]): 0; Growth Rate (HEK-293T [2]; [8]): 0; Growth Rate (HEK-293T [2]; [9]): 0; Growth Rate (HEK-293T [2]; [10]): 0; Growth Rate (HEK-293T [2]; [11]): 0; Growth Rate (U2OS [3]; [7]): 0; Growth Rate (U2OS [3]; [8]): 0; Growth Rate (U2OS [3]; [9]): 0; Growth Rate (U2OS [3]; [10]): 0; Growth Rate (U2OS [3]; [11]): 0; Population Apoptotic (%) (U2OS [4]; 12 h, replicate 1): 53% and 27%; Population Fragmented Nuclei (%) (U2OS [4]; 12 h, replicate 1): 10% and 8%; Population Healthy Nuclei (%) (U2OS [4]; 12 h, replicate 1): 82% and 84%; Population Membrane Permeable-Phenotype (%) (U2OS [4]; 12 h, replicate 1): 13% and 7%; Population Mitochondria Different-Phenotype (%) (U2OS [4]; 12 h, replicate 1): 23% and 20%; Population Mitotic Cells (%) (U2OS [4]; 12 h, replicate 1): 46% and 72%; Population Normal (%) (U2OS [4]; 12 h, replicate 1): 93% and 98%; Population Pyknosed Nuclei (%) (U2OS [4]; 12 h, replicate 1): 7% and 6%; Population Tubulin-Different-Phenotype (%) (U2OS [4]; 12 h, replicate 1): 19% and 10%; Total Cell Count (U2OS [4]; 12 h, replicate 1): 160 and 443; Population Apoptotic (%) (U2OS [4]; 12 h, replicate 2): 0% and 25%; Population Fragmented Nuclei (%) (U2OS [4]; 12 h, replicate 2): 9%; Population Healthy Nuclei (%) (U2OS [4]; 12 h, replicate 2): 75% and 86%; Population Hoechst High Intensity Objects (%) (U2OS [4]; 12 h, replicate 2): 16% and 11%; Population Membrane Permeable-Phenotype (%) (U2OS [4]; 12 h, replicate 2): 17% and 9%; Population Mitochondria Different-Phenotype (%) (U2OS [4]; 12 h, replicate 2): 21%; Population Mitotic Cells (%) (U2OS [4]; 12 h, replicate 2): 100% and 75%; Population Normal (%) (U2OS [4]; 12 h, replicate 2): 83% and 88%; Population Tubulin-Different-Phenotype (%) (U2OS [4]; 12 h, replicate 2): 12% and 34%; Total Cell Count (U2OS [4]; 12 h, replicate 2): 138 and 311; Population Apoptotic (%) (U2OS [4]; 24 h, replicate 1): 68% and 25%; Population Healthy Nuclei (%) (U2OS [4]; 24 h, replicate 1): 79% and 93%; Population Hoechst High Intensity Objects (%) (U2OS [4]; 24 h, replicate 1): 3% and 2%; Population Membrane Permeable-Phenotype (%) (U2OS [4]; 24 h, replicate 1): 16% and 7%; Population Mitochondria Different-Phenotype (%) (U2OS [4]; 24 h, replicate 1): 30% and 18%; Population Mitotic Cells (%) (U2OS [4]; 24 h, replicate 1): 31% and 75%; Population Normal (%) (U2OS [4]; 24 h, replicate 1): 96% and 97%; Population Tubulin-Different-Phenotype (%) (U2OS [4]; 24 h, replicate 1): 22%; Total Cell Count (U2OS [4]; 24 h, replicate 1): 230 and 545; Population Apoptotic (%) (U2OS [4]; 24 h, replicate 2): 62% and 50%; Population Healthy Nuclei (%) (U2OS [4]; 24 h, replicate 2): 63% and 91%; Population Mitochondria Different-Phenotype (%) (U2OS [4]; 24 h, replicate 2): 33% and 31%; Population Mitotic Cells (%) (U2OS [4]; 24 h, replicate 2): 37% and 50%; Population Normal (%) (U2OS [4]; 24 h, replicate 2): 78% and 93%; Population Tubulin-Different-Phenotype (%) (U2OS [4]; 24 h, replicate 2): 23% and 33%; Total Cell Count (U2OS [4]; 24 h, replicate 2): 157 and 384; Population Apoptotic (%) (HEK-293T [5]; 12 h, replicate 1): 31% and 19%; Population Fragmented Nuclei (%) (HEK-293T [5]; 12 h, replicate 1): 21% and 13%; Population Healthy Nuclei (%) (HEK-293T [5]; 12 h, replicate 1): 58% and 71%; Population Hoechst High Intensity Objects (%) (HEK-293T [5]; 12 h, replicate 1): 17% and 8%; Population Membrane Permeable-Phenotype (%) (HEK-293T [5]; 12 h, replicate 1): 3%; Population Mitochondria Different-Phenotype (%) (HEK-293T [5]; 12 h, replicate 1): 6% and 5%; Population Mitotic Cells (%) (HEK-293T [5]; 12 h, replicate 1): 68% and 80%; Population Normal (%) (HEK-293T [5]; 12 h, replicate 1): 82% and 91%; Population Pyknosed Nuclei (%) (HEK-293T [5]; 12 h, replicate 1): 20% and 15%; Population Tubulin-Different-Phenotype (%) (HEK-293T [5]; 12 h, replicate 1): 5% and 3%; Total Cell Count (HEK-293T [5]; 12 h, replicate 1): 577 and 663; Population Apoptotic (%) (HEK-293T [5]; 12 h, replicate 2): 8% and 20%; Population Fragmented Nuclei (%) (HEK-293T [5]; 12 h, replicate 2): 11% and 9%; Population Healthy Nuclei (%) (HEK-293T [5]; 12 h, replicate 2): 84% and 85%; Population Hoechst High Intensity Objects (%) (HEK-293T [5]; 12 h, replicate 2): 1% and 3%; Population Membrane Permeable-Phenotype (%) (HEK-293T [5]; 12 h, replicate 2): 2% and 0%; Population Mitochondria Different-Phenotype (%) (HEK-293T [5]; 12 h, replicate 2): 7% and 12%; Population Mitotic Cells (%) (HEK-293T [5]; 12 h, replicate 2): 91%; Population Normal (%) (HEK-293T [5]; 12 h, replicate 2): 98% and 96%; Population Pyknosed Nuclei (%) (HEK-293T [5]; 12 h, replicate 2): 4% and 5%; Population Tubulin-Different-Phenotype (%) (HEK-293T [5]; 12 h, replicate 2): 6% and 7%; Total Cell Count (HEK-293T [5]; 12 h, replicate 2): 2027 and 1134; Population Apoptotic (%) (HEK-293T [5]; 24 h, replicate 1): 24% and 33%; Population Fragmented Nuclei (%) (HEK-293T [5]; 24 h, replicate 1): 14% and 19%; Population Healthy Nuclei (%) (HEK-293T [5]; 24 h, replicate 1): 76% and 63%; Population Hoechst High Intensity Objects (%) (HEK-293T [5]; 24 h, replicate 1): 4% and 13%; Population Membrane Permeable-Phenotype (%) (HEK-293T [5]; 24 h, replicate 1): 8%; Population Mitochondria Different-Phenotype (%) (HEK-293T [5]; 24 h, replicate 1): 3% and 5%; Population Mitotic Cells (%) (HEK-293T [5]; 24 h, replicate 1): 75% and 66%; Population Normal (%) (HEK-293T [5]; 24 h, replicate 1): 95% and 86%; Population Pyknosed Nuclei (%) (HEK-293T [5]; 24 h, replicate 1): 8% and 17%; Population Tubulin-Different-Phenotype (%) (HEK-293T [5]; 24 h, replicate 1): 6%; Total Cell Count (HEK-293T [5]; 24 h, replicate 1): 801 and 590; Population Apoptotic (%) (HEK-293T [5]; 24 h, replicate 2): 11% and 13%; Population Healthy Nuclei (%) (HEK-293T [5]; 24 h, replicate 2): 66% and 86%; Population Hoechst High Intensity Objects (%) (HEK-293T [5]; 24 h, replicate 2): 3%; Population Membrane Permeable-Phenotype (%) (HEK-293T [5]; 24 h, replicate 2): 6% and 3%; Population Mitotic Cells (%) (HEK-293T [5]; 24 h, replicate 2): 88% and 86%; Population Normal (%) (HEK-293T [5]; 24 h, replicate 2): 96%; Population Pyknosed Nuclei (%) (HEK-293T [5]; 24 h, replicate 2): 2% and 4%; Population Tubulin-Different-Phenotype (%) (HEK-293T [5]; 24 h, replicate 2): 9% and 23%; Total Cell Count (HEK-293T [5]; 24 h, replicate 2): 3407 and 1342; Population Apoptotic (%) (Fibroblast [6]; 12 h, replicate 1): 70% and 60%; Population Fragmented Nuclei (%) (Fibroblast [6]; 12 h, replicate 1): 24% and 28%; Population Healthy Nuclei (%) (Fibroblast [6]; 12 h, replicate 1): 62% and 53%; Population Hoechst High Intensity Objects (%) (Fibroblast [6]; 12 h, replicate 1): 11% and 10%; Population Membrane Permeable-Phenotype (%) (Fibroblast [6]; 12 h, replicate 1): 9%; Population Mitochondria Different-Phenotype (%) (Fibroblast [6]; 12 h, replicate 1): 4%; Population Mitotic Cells (%) (Fibroblast [6]; 12 h, replicate 1): 29% and 39%; Population Normal (%) (Fibroblast [6]; 12 h, replicate 1): 88% and 89%; Population Pyknosed Nuclei (%) (Fibroblast [6]; 12 h, replicate 1): 13% and 17%; Total Cell Count (Fibroblast [6]; 12 h, replicate 1): 208 and 254; Population Apoptotic (%) (Fibroblast [6]; 12 h, replicate 2): 50% and 75%; Population Fragmented Nuclei (%) (Fibroblast [6]; 12 h, replicate 2): 63% and 72%; Population Healthy Nuclei (%) (Fibroblast [6]; 12 h, replicate 2): 31% and 20%; Population Hoechst High Intensity Objects (%) (Fibroblast [6]; 12 h, replicate 2): 34% and 40%; Population Membrane Permeable-Phenotype (%) (Fibroblast [6]; 12 h, replicate 2): 16% and 10%; Population Mitochondria Different-Phenotype (%) (Fibroblast [6]; 12 h, replicate 2): 8% and 20%; Population Mitotic Cells (%) (Fibroblast [6]; 12 h, replicate 2): 50% and 25%; Population Normal (%) (Fibroblast [6]; 12 h, replicate 2): 65% and 59%; Population Pyknosed Nuclei (%) (Fibroblast [6]; 12 h, replicate 2): 5% and 8%; Population Tubulin-Different-Phenotype (%) (Fibroblast [6]; 12 h, replicate 2): 25% and 30%; Total Cell Count (Fibroblast [6]; 12 h, replicate 2): 58 and 84; Population Apoptotic (%) (Fibroblast [6]; 24 h, replicate 1): 75% and 66%; Population Fragmented Nuclei (%) (Fibroblast [6]; 24 h, replicate 1): 25% and 23%; Population Healthy Nuclei (%) (Fibroblast [6]; 24 h, replicate 1): 60% and 57%; Population Hoechst High Intensity Objects (%) (Fibroblast [6]; 24 h, replicate 1): 14% and 10%; Population Membrane Permeable-Phenotype (%) (Fibroblast [6]; 24 h, replicate 1): 7%; Population Mitochondria Different-Phenotype (%) (Fibroblast [6]; 24 h, replicate 1): 4% and 11%; Population Mitotic Cells (%) (Fibroblast [6]; 24 h, replicate 1): 24% and 33%; Population Normal (%) (Fibroblast [6]; 24 h, replicate 1): 85% and 89%; Population Pyknosed Nuclei (%) (Fibroblast [6]; 24 h, replicate 1): 14% and 19%; Total Cell Count (Fibroblast [6]; 24 h, replicate 1): 267 and 188; Population Apoptotic (%) (Fibroblast [6]; 24 h, replicate 2): 50%; Population Fragmented Nuclei (%) (Fibroblast [6]; 24 h, replicate 2): 54% and 70%; Population Healthy Nuclei (%) (Fibroblast [6]; 24 h, replicate 2): 40% and 26%; Population Hoechst High Intensity Objects (%) (Fibroblast [6]; 24 h, replicate 2): 30% and 28%; Population Membrane Permeable-Phenotype (%) (Fibroblast [6]; 24 h, replicate 2): 21% and 13%; Population Mitochondria Different-Phenotype (%) (Fibroblast [6]; 24 h, replicate 2): 0%; Population Mitotic Cells (%) (Fibroblast [6]; 24 h, replicate 2): 50%; Population Normal (%) (Fibroblast [6]; 24 h, replicate 2): 70% and 71%; Population Pyknosed Nuclei (%) (Fibroblast [6]; 24 h, replicate 2): 5% and 3%; Population Tubulin-Different-Phenotype (%) (Fibroblast [6]; 24 h, replicate 2): 28% and 26%; Total Cell Count (Fibroblast [6]; 24 h, replicate 2): 50 and 80
